For assay [1], the system named is Mus musculus. Put plainly: Anticonvulsant activity against subcutaneous pentylenetetrazole-induced seizures in mouse at 300 mg/kg, ip. Also noted: dose 300 mg/kg. It counts as functional, organism-based.
The test system of assay [2] is Mus musculus. Description: Anticonvulsant activity against maximal electroshock-induced seizures in mouse at 300 mg/kg, ip. It counts as functional, organism-based. Also noted: dose 300 mg/kg. In general terms: The maximal electroshock test induces tonic seizures with an electrical stimulus.
Assay [3] relates to Staphylococcus epidermidis. Put plainly: Antibacterial activity against Staphylococcus epidermidis ATCC 12228 after 18 hrs by NCCLS M7-A4 method. It counts as functional, organism-based. The method in brief: (§1)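 Agar dilution on Mueller–Hinton agar, following NCCLS (now CLSI) guidance. Test compounds were dissolved in 80% DMSO in water and tested at 0.12 to 16. Plates were incubated at 35 °C for 18 h. The MIC was the lowest concentration giving complete growth inhibition.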

The next assay deals with Enterococcus. Description: Antibacterial activity against vancomycin-sensitive Enterococcus clinical isolate after 18 hrs by NCCLS M7-A4 method. Type of assay: functional. The method in brief:
(§2)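 Test compounds dissolved in 80% DMSO in water. Clinical isolates came from a MRSA reference laboratory culture collection. Final inoculum 10^7 CFU/ml, incubated 35 °C for 18 h. MIC taken as the lowest concentration completely inhibiting growth. Reference strains S. aureus ATCC 25923, S. epidermidis ATCC 12228 and E. faecalis ATCC 29212 served as test controls.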

The subject of the next assay is Staphylococcus. Description: Antibacterial activity against methicillin-sensitive coagulase-negative Staphylococcus clinical isolate after 18 hrs by NCCLS M7-A4 method. It counts as functional. In short, it runs like this:
as §2

The test system of another assay is Streptococcus pneumoniae. Description: Antibacterial activity against Streptococcus pneumoniae clinical isolate after 18 hrs by NCCLS M7-A4 method. It counts as functional. In short, it runs like this: (§3)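 Agar dilution on Mueller–Hinton agar with 5% sheep blood, per NCCLS/CLSI. Compounds were dissolved in 80% DMSO in water and tested over 0.12–16. Incubation was 35 °C for 18 h. MIC was read as the lowest concentration completely inhibiting growth. Line 4 used clinical isolates (n = 7 for H. influenzae).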

The subject of assay [4] is Haemophilus influenzae. Put plainly: Antibacterial activity against Haemophilus influenzae clinical isolate after 18 hrs by NCCLS M7-A4 method. Type of assay: functional. The method in brief:
as §3

Assay [5] deals with Staphylococcus aureus. Put plainly: Antibacterial activity against methicillin-susceptible Staphylococcus aureus clinical isolate after 18 hrs by NCCLS M7-A4 method. Type of assay: functional. In short, it runs like this:
as §2

Assay [6] deals with Haemophilus influenzae. Description: Antibacterial activity against Haemophilus influenzae ATCC 49247 after 18 hrs by NCCLS M7-A4 method. Type of assay: functional, organism-based. In short, it runs like this: as §3
The next assay has as its system Escherichia coli. Description: Antibacterial activity against Escherichia coli ATCC 25922 after 18 hrs by NCCLS M7-A4 method. Type of assay: functional, organism-based. In short, it runs like this:
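Reference E. coli strain tested by NCCLS/CLSI agar dilution. Compounds were in 80% DMSO in water over a 0.12–16 dilution range, incubated at 35 °C for 18 h.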

The subject of assay [7] is Staphylococcus aureus. Description: Antibacterial activity against Staphylococcus aureus ATCC 25923 after 18 hrs by NCCLS M7-A4 method. It counts as functional, organism-based. The method in brief: as §1
In a further assay the test system is Enterococcus faecalis. Put plainly: Antibacterial activity against Enterococcus faecalis ATCC 29212 after 18 hrs by NCCLS M7-A4 method. It counts as functional, organism-based. In short, it runs like this:
as §1

In assay [8] the test system is Mus musculus. Description: Anticonvulsant activity against maximal electroshock-induced seizures in mouse at <=100 mg/kg, ip. Type of assay: functional, organism-based.
In assay [9] the test system is Mus musculus. Description: Anticonvulsant activity against subcutaneous pentylenetetrazole-induced seizures in mouse at <=100 mg/kg, ip. It counts as functional, organism-based.

The source made the active and inactive calls. The rule behind the calls is not given here.

On to `CCOC(=O)C1C(=O)C=C(Nc2ccc(F)cc2)CC1c1ccccc1` (centres undefined), for which the result with Mus musculus [1] and with Mus musculus [2] was inactive.

In the case of `COC(=O)C1C(=O)C=C(NCCc2ccccc2)CC1c1ccccc1` (centres undefined), the outcome in the assay with Mus musculus [1] and with Mus musculus [2] was inactive.

Take `COC(=O)C1C(=O)C=C(Nc2ccc(N3CCN(C(=O)OC(C)(C)C)CC3)c(F)c2)CC1c1ccccc1` (centres undefined): the result in the assay on Mus musculus [1] and in the assay with Mus musculus [2] was inactive.

`CCOC(=O)C1C(=O)C=C(Nc2ccccc2)CC1c1ccccc1` (centres undefined): the outcome in the assay on Mus musculus [1] and in the assay on Mus musculus [2] was inactive.

Consider `COC(=O)C1C(=O)C=C(N2CCCC2)CC1c1ccccc1` (centres undefined), for which the outcome in the assay with Mus musculus [1] and in the assay with Mus musculus [2] was inactive.

On to `CCOC(=O)C1C(=O)C=C(Nc2ccc(N3CCOCC3)c(F)c2)CC1c1ccccc1` (centres undefined), for which the outcome (in assay [3]; with Haemophilus influenzae [6]; in the assay on Escherichia coli; in the assay on Mus musculus [1]; with Staphylococcus aureus [7]; with Mus musculus [2]) was inactive. The result in the assay with Enterococcus faecalis was inactive. The MIC in the assay with Enterococcus, against Staphylococcus, against Streptococcus pneumoniae, against Haemophilus influenzae [4] and against Staphylococcus aureus [5] was more than 16 µg/mL in each case.

Take `CCOC(=O)C1C(=O)C=C(Nc2ccc(N3CCOCC3)c(F)c2)CC1C` (centres undefined): the outcome (in assay [3]; with Haemophilus influenzae [6]; in the assay with Escherichia coli; in the assay with Mus musculus [1]; in the assay with Staphylococcus aureus [7]; with Mus musculus [2]) was inactive. Further, the result in the assay with Enterococcus faecalis was inactive. The MIC against Enterococcus, in the assay on Staphylococcus, in the assay on Streptococcus pneumoniae, against Haemophilus influenzae [4] and against Staphylococcus aureus [5] was more than 16 µg/mL in each case.

Regarding `COC(=O)C1C(=O)C=C(Nc2ccc(N3CCOCC3)c(F)c2)CC1c1ccccc1` (centres undefined), the outcome in the assay on Mus musculus [1] and in the assay on Mus musculus [2] was inactive.

Take `COC(=O)C1C(=O)C=C(NCCCCc2ccccc2)CC1c1ccccc1` (centres undefined): the result in the assay with Mus musculus [1] and with Mus musculus [2] was inactive.

For `CCOC(=O)C1C(=O)C=C(Nc2ccc(Cl)cn2)CC1c1ccccc1` (centres undefined), the outcome with Mus musculus [1] and with Mus musculus [2] was inactive.

In the case of `CCOC(=O)C1C(=O)C=C(N2CCOCC2)CC1c1ccccc1` (centres undefined), the result with Mus musculus [1] and in the assay on Mus musculus [2] was inactive.

Take `CCOC(=O)C1C(=O)C=C(Nc2cccc(Cl)c2)CC1C` (centres undefined): the outcome in the assay on Mus musculus [8] and in the assay with Mus musculus [9] was Active.

With `CCN(CC)C1=CC(=O)C(C(=O)OC)C(c2ccccc2)C1` (centres undefined), the outcome in the assay on Mus musculus [1] and in the assay on Mus musculus [2] was inactive.

Regarding `COC(=O)C1C(=O)C=C(Nc2ccc(F)cc2)CC1c1ccccc1` (centres undefined), the outcome with Mus musculus [1] and with Mus musculus [2] was inactive.

In the case of `COC(=O)C1C(=O)C=C(Nc2ccc(N3CCN(C(=O)OC(C)(C)C)CC3)c(F)c2)CC1C` (centres undefined), the result with Mus musculus [1] and with Mus musculus [2] was inactive.

Take `CCOC(=O)C1C(=O)C=C(Nc2ccc(Br)cc2)CC1c1ccccc1` (centres undefined): the outcome in the assay on Mus musculus [1] and with Mus musculus [2] was inactive.

With `CCOC(=O)C1C(=O)C=C(N2CCN(c3ccc([N+](=O)[O-])cc3F)CC2)CC1C` (centres undefined), the outcome in the assay on Mus musculus [1] and in the assay on Mus musculus [2] was inactive.

In the case of `COC(=O)C1C(=O)C=C(Nc2ccc(Cl)cn2)CC1c1ccccc1` (centres undefined), the outcome in the assay on Mus musculus [1] and in the assay on Mus musculus [2] was inactive.

As for `CCOC(=O)C1C(=O)C=C(Nc2ccc(Br)cc2)CC1C` (centres undefined), the outcome in the assay with Mus musculus [8] and in the assay on Mus musculus [9] was Active.

`COC(=O)C1C(=O)C=C(NC[C@H]2CN(c3ccc(N4CCOCC4)c(F)c3)C(=O)O2)CC1c1ccccc1` (some centres undefined): the outcome (in assay [3]; in the assay with Haemophilus influenzae [6]; in the assay with Escherichia coli; in the assay on Mus musculus [1]; in the assay on Staphylococcus aureus [7]; in the assay on Mus musculus [2]) was inactive. Also, the result in the assay with Enterococcus faecalis was inactive. Moreover, the MIC in the assay on Enterococcus, in the assay on Staphylococcus, against Streptococcus pneumoniae, with Haemophilus influenzae [4] and in the assay on Staphylococcus aureus [5] was more than 16 µg/mL in each case.

For `COC(=O)C1C(=O)C=C(Nc2ccc(N3CCOCC3)c(F)c2)CC1C` (centres undefined), the outcome in the assay on Mus musculus [1] and in the assay on Mus musculus [2] was inactive.

`CCOC(=O)C1C(=O)C=C(NCCCc2ccccc2)CC1c1ccccc1` (centres undefined): the result in the assay on Mus musculus [1] and in the assay on Mus musculus [2] was inactive.

Regarding `COC(=O)C1C(=O)C=C(NC[C@H]2CN(c3ccc(N4CCOCC4)c(F)c3)C(=O)O2)CC1C` (some centres undefined), the result (in assay [3]; with Haemophilus influenzae [6]; in the assay with Escherichia coli; in the assay with Mus musculus [1]; in the assay with Staphylococcus aureus [7]; in the assay with Mus musculus [2]) was inactive. Also, the result in the assay with Enterococcus faecalis was inactive. Further, the MIC with Enterococcus, with Staphylococcus, in the assay on Streptococcus pneumoniae, with Haemophilus influenzae [4] and in the assay on Staphylococcus aureus [5] was more than 16 µg/mL each time.

`CCOC(=O)C1C(=O)C=C(Nc2ccc(N3CCN(C(=O)OC(C)(C)C)CC3)c(F)c2)CC1c1ccccc1` (centres undefined): the outcome with Mus musculus [1] and in the assay on Mus musculus [2] was inactive.

Turning to `CCOC(=O)C1C(=O)C=C(Nc2ccc(O)cc2)CC1c1ccccc1` (centres undefined), the result in the assay with Mus musculus [1] and in the assay on Mus musculus [2] was inactive.

Consider `CCOC(=O)C1C(=O)C=C(NCCCCc2ccccc2)CC1c1ccccc1` (centres undefined), for which the result with Mus musculus [1] and in the assay with Mus musculus [2] was inactive.

With `CCOC(=O)C1C(=O)C=C(NCCc2ccccc2)CC1c1ccccc1` (centres undefined), the result with Mus musculus [1] and with Mus musculus [2] was inactive.

Turning to `COC(=O)C1C(=O)C=C(N2CCN(c3ccc([N+](=O)[O-])cc3F)CC2)CC1c1ccccc1` (centres undefined), the outcome with Mus musculus [1] and in the assay with Mus musculus [2] was inactive.

On to `CCOC(=O)C1C(=O)C=C(Nc2ccc(F)cc2)CC1C` (centres undefined), for which the outcome with Mus musculus [8] and in the assay with Mus musculus [9] was Active.

For `CCOC(=O)C1C(=O)C=C(N(CC)CC)CC1c1ccccc1` (centres undefined), the result in the assay with Mus musculus [1] and in the assay on Mus musculus [2] was inactive.

With `CCOC(=O)C1C(=O)C=C(N2CCN(c3ccc([N+](=O)[O-])cc3F)CC2)CC1c1ccccc1` (centres undefined), the outcome in the assay with Mus musculus [1] and in the assay with Mus musculus [2] was inactive.

Take `CCOC(=O)C1C(=O)C=C(NCCc2ccccc2)CC1C` (centres undefined): the result with Mus musculus [8] was Active.

On to `CCOC(=O)C1C(=O)C=C(Nc2ccc([N+](=O)[O-])cc2)CC1c1ccccc1` (centres undefined), for which the outcome with Mus musculus [1] and with Mus musculus [2] was inactive.

`COC(=O)C1C(=O)C=C(NCCCc2ccccc2)CC1c1ccccc1` (centres undefined): the outcome in the assay on Mus musculus [1] and in the assay with Mus musculus [2] was inactive.

In the case of `CCOC(=O)C1C(=O)C=C(NC[C@H]2CN(c3ccc(N4CCOCC4)c(F)c3)C(=O)O2)CC1C` (some centres undefined), the result (in assay [3]; in the assay with Haemophilus influenzae [6]; in the assay with Escherichia coli; in the assay with Mus musculus [1]; in the assay on Staphylococcus aureus [7]; with Mus musculus [2]) was inactive. Besides, in the assay on Enterococcus faecalis, the outcome was inactive. The MIC in the assay with Enterococcus, in the assay on Staphylococcus, in the assay with Streptococcus pneumoniae, with Haemophilus influenzae [4] and in the assay with Staphylococcus aureus [5] was more than 16 µg/mL in each case.

The record behind these values is ChEMBL document CHEMBL1137699, “Synthesis, antibacterial and anticonvulsant evaluations of some cyclic enaminones” (Eur J Med Chem, 2009).
